Tests used:
[1] = Catalytic rate constant was determined; format: ADME
Homo sapiens [2] = species on record: Homo sapiens; assay: Inhibitory concentration required to reduce vaccinia virus induced cytopathogenic effect (CPE) in human skin fibroblast; format: functional, organism-based
Homo sapiens [3] = species on record: Homo sapiens; assay: Inhibitory concentration required to reduce HSV-2 induced virus plaque reduction (VPR) in human skin fibroblast; format: functional, organism-based
Human alphaherpesvirus 3 [4] = assay: Antiviral activity against YS strain of thymidine kinase positive(TK+) Varicella-Zoster Virus (VZV); format: functional, organism-based
HFF [5] = assay: Cytotoxic concentration for 50% inhibition of cell growth of HSV-2 infected HFF cells determined by CPE assay; format: functional; settings: Homo sapiens
Homo sapiens [6] = species on record: Homo sapiens; assay: Cytotoxic concentration that produces 50% growth inhibition of human skin fibroblast in CPE assay; format: functional
[7] = Selectivity index calculated as CC50/EC50 in the study of VPR assay of vaccinia virus; format: functional
[8] = Selectivity index calculated as CC50/EC50 in the VPR assay of HSV-1; format: functional
HFF [9] = assay: Concentration to reduce Cowpox virus plaque reduction (VPR) by 50% in HFF cells; format: functional, cell-based; settings: Homo sapiens
[10] = Cytotoxic concentration against osteosarcoma cells stably transfected with HSV-1 TK (143B-TK+-HSV-1-WT); format: functional; settings: Human alphaherpesvirus 1
How it was run: (§1)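 Osteosarcoma lines (143B-TK⁻ with 0.1 mg/mL 5-BrdU selection; MG-63-hTK1; 143B-TK⁺-HSV1-WT with HAT) grown in MEM/10% FCS. Seeded at 2 × 10³ (143B lines) or 1.5 × 10³ (MG-63) cells/well, exposed to five concentrations over 0.5–500 μM for 4.5 days at 37 °C/5% CO₂. XTT added for 9 h, A450 (ref 750 nm) read against untreated wells. Three independent series in triplicate.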

[11] = Selectivity index calculated as CC50/EC50 in the study of cytopathogenic effect by HSV-1; format: functional
Human alphaherpesvirus 3 [12] = assay: Antiviral activity against YS/R strain of thymidine kinase negative(TK-) Varicella-Zoster Virus (VZV); format: functional, organism-based
[13] = system: Thymidine kinase (Herpes simplex virus type 1); assay: Catalytic turnover constant against HSV-1 thymidine kinase
Human alphaherpesvirus 3 [14] = assay: Effective concentration against TK+ Varicella-Zoster Virus (VZV) OKA strain; format: functional, organism-based
HFF [15] = assay: Concentration to reduce vaccinia virus plaque reduction (VPR) by 50% in HFF cells; format: functional, cell-based; settings: Homo sapiens
Human alphaherpesvirus 3 [16] = assay: Cytotoxic concentration that causes growth inhibition of VZV infected Osteosarcoma cells; format: functional
Human alphaherpesvirus 3 [17] = assay: Effective concentration against TK+ Varicella-Zoster Virus (VZV)YS strain; format: functional, organism-based
[18] = Minimum cytotoxic concentration that causes microscopically detectable alterations of cell morphology; format: functional
Human alphaherpesvirus 3 [19] = assay: Minimum cytotoxic concentration that causes alterations of VZV infected Osteosarcoma cell morphology; format: functional
Homo sapiens [20] = species on record: Homo sapiens; assay: Inhibitory concentration required to reduce cowpox virus induced cytopathogenic effect (CPE) in human skin fibroblast; format: functional, organism-based
Human alphaherpesvirus 3 [21] = assay: Antiviral activity against 07/1 strain of thymidine kinase negative (TK-) Varicella-Zoster Virus (VZV); format: functional, organism-based
Human alphaherpesvirus 3 [22] = assay: Effective concentration against TK- Varicella-Zoster Virus (VZV) YS/R strain; format: functional, organism-based
HFF [23] = assay: Inhibitory concentration for HSV-1 plaque reduction (VPR) by 50% in HFF cells; format: functional, cell-based; settings: Homo sapiens
Homo sapiens [24] = species on record: Homo sapiens; assay: Inhibitory concentration required to reduce HSV-1 induced virus plaque reduction (VPR) in human skin fibroblast; format: functional, organism-based
Human alphaherpesvirus 1 = assay: Inhibitory concentration required to reduce HSV-1 induced cytopathogenic effect (CPE) by 50 % in HFF cells; format: functional, organism-based, herpes simplex virus; settings: Human alphaherpesvirus 1, HFF
HFF [25] = assay: Cytotoxic concentration for 50% inhibition of cell growth of HSV-1 infected HFF cells determined by CPE assay; format: functional; settings: Homo sapiens
Human alphaherpesvirus 3 [26] = assay: Antiviral activity against OKA strain of thymidine kinase positive(TK+) Varicella-Zoster Virus (VZV); format: functional, organism-based
Homo sapiens [27] = species on record: Homo sapiens; assay: Inhibitory concentration required to reduce cowpox virus induced virus plaque reduction (VPR) in human skin fibroblast; format: functional, organism-based
HFF [28] = assay: Inhibitory concentration to reduce Cowpox virus induced cytopathogenic effect by 50% in HFF cells; format: functional, cell-based; settings: Homo sapiens
Homo sapiens [29] = species on record: Homo sapiens; assay: Cytotoxic concentration that produces 50% growth inhibition of human skin fibroblast in VPR assay; format: functional
Homo sapiens [30] = species on record: Homo sapiens; assay: Inhibitory concentration required to reduce HSV-2 induced cytopathogenic effect in human skin fibroblast; format: functional, organism-based
HFF [31] = assay: Cytotoxic concentration for 50% inhibition of cell growth of HSV-1 infected HFF cells determined by VPR assay; format: functional; settings: Homo sapiens
[32] = Cytotoxic concentration against non transfected osteosarcoma cells non transfected (MG-63-hTK1); format: functional; how it was run: as §1
Homo sapiens [33] = species on record: Homo sapiens; assay: Inhibitory concentration required to reduce vaccinia virus induced virus plaque reduction (VPR) in human skin fibroblast; format: functional, organism-based
[34] = Selectivity index calculated as CC50/EC50 in the study of cytopathogenic effect by vaccinia virus; format: functional
[35] = Cytotoxic concentration that produces 50% inhibition of cell growth.; format: functional
Human alphaherpesvirus 2 = assay: Inhibitory concentration required to reduce HSV-2 induced cytopathogenic effect (CPE) by 50 % in HFF cells; format: functional, organism-based; settings: Human alphaherpesvirus 2, HFF
HFF [36] = assay: Cytotoxic concentration for 50% inhibition of cell growth of HSV-2 infected HFF cells determined by VPR assay; format: functional; settings: Homo sapiens
How it was run: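 Run in virus-infected HFF cells within the plaque reduction assay set-up. […] The value was converted from μg/mL to μM.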

Homo sapiens [37] = species on record: Homo sapiens; assay: Inhibitory concentration required to reduce HSV-1 induced cytopathogenic effect (CPE) in human skin fibroblast; format: functional, organism-based
Human alphaherpesvirus 3 [38] = assay: Effective concentration against TK- Varicella-Zoster Virus (VZV) 07/1 strain; format: functional, organism-based
HFF [39] = assay: Inhibitory concentration to reduce vaccinia virus induced cytopathogenic effect by 50% in HFF cells; format: functional, cell-based; settings: Homo sapiens
HFF [40] = assay: Inhibitory concentration for HSV-2 plaque reduction (VPR) by 50% in HFF cells; format: functional, cell-based; settings: Homo sapiens
[41] = Inhibition constant against HSV-1 TK; format: functional, herpes simplex virus
[42] = Cytotoxic concentration against HSV-1 TK-transfected osteosarcoma cells; format: functional; settings: Human alphaherpesvirus 1; how it was run: as §1
[43] = Inhibitory activity against HSV-1-TK transfected osteosarcoma cells; format: functional; how it was run: as §1
[44] = biological target: T1, Thymidine kinase, cytosolic (Homo sapiens) (UniProt P04183); settings: herpes simplex virus
T1 sequence (whole entry): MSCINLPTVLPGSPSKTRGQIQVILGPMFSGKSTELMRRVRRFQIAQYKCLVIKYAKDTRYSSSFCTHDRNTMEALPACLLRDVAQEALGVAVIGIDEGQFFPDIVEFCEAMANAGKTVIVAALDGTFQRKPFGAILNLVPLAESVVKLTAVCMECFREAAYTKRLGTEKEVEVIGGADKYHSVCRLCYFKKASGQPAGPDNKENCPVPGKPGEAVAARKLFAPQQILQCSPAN

[45] = Cytotoxic concentration against HSV-1 TK- transfected osteosarcoma cells; format: functional; settings: Human alphaherpesvirus 1; how it was run: as §1
Human alphaherpesvirus 3 [46] = assay: Effective concentration of compound against Varicella-Zoster Virus (VZV); Range is 0.06-0.12 uM; format: functional, organism-based

Question: With `O=c1[nH]c(=O)n([C@H]2C[C@H](O)[C@]3(CO)C[C@H]23)cc1Br` as the compound, how does the k cat [1] read?
Answer: Its k cat is 0.15 s⁻¹.

Question: And the EC50 (Homo sapiens [2])?
Answer: Its EC50 is 2.01 µM.

Question: And the EC50 (Homo sapiens [3])?
Answer: Its EC50 is 0.378 µM.

Question: And the EC50 (Human alphaherpesvirus 3 [4])?
Answer: Its EC50 is 0.2 µM.

Question: What about the CC50 (HFF [5]) of the same compound?
Answer: Its CC50 is > 315 µM.

Question: What about the CC50 (Homo sapiens [6]) of the same compound?
Answer: Its CC50 is > 315 µM.

Question: What about the SI [7] of the same compound?
Answer: Its SI is >38.

Question: What about the SI [8] of the same compound?
Answer: Its SI is > 3320.

Question: And the EC50 (HFF [9])?
Answer: Its EC50 is 10.7 µM.

Question: What about the CC50 [10] of the same compound?
Answer: The CC50 was 150 µM.

Question: What about the SI [11] of the same compound?
Answer: Its SI is > 256.

Question: And the EC50 (Human alphaherpesvirus 3 [12])?
Answer: The EC50 was 4 µM.

Question: What about the k cat [13] of the same compound?
Answer: Its k cat is 0.15 s⁻¹.

Question: What about the EC50 (Human alphaherpesvirus 3 [14]) of the same compound?
Answer: Its EC50 is 0.2 µM.

Question: What about the EC50 (HFF [15]) of the same compound?
Answer: Its EC50 is 8.19 µM.

Question: What about the CC50 (Human alphaherpesvirus 3 [16]) of the same compound?
Answer: Its CC50 is > 200 µM.

Question: And the EC50 (Human alphaherpesvirus 3 [17])?
Answer: The EC50 was 0.2 µM.

Question: What about the MCC [18] of the same compound?
Answer: Its MCC is > 50 µM.

Question: And the MCC (Human alphaherpesvirus 3 [19])?
Answer: The MCC was > 50 µM.

Question: And the EC50 (Homo sapiens [20])?
Answer: Its EC50 is 36.3 µM.

Question: What about the EC50 (Human alphaherpesvirus 3 [21]) of the same compound?
Answer: Its EC50 is > 20 µM.

Question: What about the EC50 (Human alphaherpesvirus 3 [22]) of the same compound?
Answer: Its EC50 is 4 µM.

Question: What about the EC50 (HFF [23]) of the same compound?
Answer: Its EC50 is 0.095 µM.

Question: What about the EC50 (Homo sapiens [24]) of the same compound?
Answer: The EC50 was 0.095 µM.

Question: And the EC50 (Human alphaherpesvirus 1)?
Answer: The EC50 was 1.23 µM.

Question: And the CC50 (HFF [25])?
Answer: Its CC50 is > 315 µM.

Question: And the EC50 (Human alphaherpesvirus 3 [26])?
Answer: Its EC50 is 0.2 µM.

Question: What about the EC50 (Homo sapiens [27]) of the same compound?
Answer: Its EC50 is 10.7 µM.

Question: And the EC50 (HFF [28])?
Answer: Its EC50 is 36.3 µM.

Question: And the CC50 (Homo sapiens [29])?
Answer: Its CC50 is > 315 µM.

Question: What about the EC50 (Homo sapiens [30]) of the same compound?
Answer: Its EC50 is 2.2 µM.

Question: What about the CC50 (HFF [31]) of the same compound?
Answer: Its CC50 is > 315 µM.

Question: And the CC50 [32]?
Answer: The CC50 was 330 µM.

Question: And the EC50 (Homo sapiens [33])?
Answer: The EC50 was 8.19 µM.

Question: And the SI [34]?
Answer: The SI was >156.

Question: And the CC50 [35]?
Answer: The CC50 was > 200 µM.

Question: What about the EC50 (Human alphaherpesvirus 2) of the same compound?
Answer: The EC50 was 2.2 µM.

Question: And the CC50 (HFF [36])?
Answer: The CC50 was > 315 µM.

Question: And the EC50 (Homo sapiens [37])?
Answer: Its EC50 is 1.23 µM.

Question: What about the EC50 (Human alphaherpesvirus 3 [38]) of the same compound?
Answer: The EC50 was > 20 µM.

Question: And the EC50 (HFF [39])?
Answer: The EC50 was 2.01 µM.

Question: What about the EC50 (HFF [40]) of the same compound?
Answer: The EC50 was 0.378 µM.

Question: And the Ki [41]?
Answer: The Ki was 69.8 µM.

Question: With `Nc1nc2c(ncn2COC(CO)CO)c(=O)[nH]1` [GANCICLOVIR] as the compound, how does the CC50 [42] read?
Answer: The CC50 was 75 µM.

Question: And the CC50 [43]?
Answer: The CC50 was 75 µM.

Question: And the k cat [44]?
Answer: The k cat was 0.1 s⁻¹.

Question: What about the CC50 [32] of the same compound?
Answer: Its CC50 is 300 µM.

Question: And the CC50 [45]?
Answer: Its CC50 is 200 µM.

Question: What does the source list for `O=c1[nH]c(=O)n([C@H]2C[C@H](O)[C@@H](CO)O2)cc1/C=C/Br` [BRIVUDINE]?
Answer: EC50 (Human alphaherpesvirus 3 [4]): 0.008 µM; EC50 (Human alphaherpesvirus 3 [12]): > 150 µM; EC50 (Human alphaherpesvirus 3 [14]): 0.005 µM; CC50 (Human alphaherpesvirus 3 [16]): > 400 µM; EC50 (Human alphaherpesvirus 3 [17]): 0.008 µM; MCC [18]: > 150 µM; MCC (Human alphaherpesvirus 3 [19]): > 150 µM; EC50 (Human alphaherpesvirus 3 [21]): > 150 µM; EC50 (Human alphaherpesvirus 3 [22]): > 150 µM; EC50 (Human alphaherpesvirus 3 [26]): 0.005 µM; CC50 [35]: > 400 µM; EC50 (Human alphaherpesvirus 3 [38]): > 150 µM

Question: Which EC50 (Human alphaherpesvirus 3 [46]) does the source give for `O=c1[nH]c(=O)n([C@H]2C[C@@H](CO)[C@H](O)C2)cc1/C=C/Br` here?
Answer: Its EC50 is 0.12 µM.

— ChEMBL document CHEMBL1144911, “Synthesis and biological evaluation of 5-substituted derivatives of the potent antiherpes agent (north)-methanocarbathymine” (J Med Chem, 2003)
